The source made the active and inactive calls.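 The calls were made as follows, unless noted: active = visually confirmed hit in the image check and inhibition above 20%; inconclusive = visually confirmed hit but inhibition not above 20%; inactive = no visual hit in the image check.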
Tests used:
[1] = inhibitors of TNFa-induced NFkB p65 translocation, primary screen, imaging, HUVEC, MLSMR starter and 10KST1 sets (AID 438;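 active = inhibition above 20% together with a positive visual image hit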;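 also: compound added about 3h40 before a 20 min TNFalpha stimulation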;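 as to inhibition: signal is the nuclear over cytoplasmic p65 intensity ratio per well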); details: HUVEC TNFa-induced p65 nuclear translocation; cell count: measured here: nuclei count (cytotoxicity indicator), at 2.08 µM; inhibition: at 2 µM, stronger effect = higher value, 0% TNFa-plus-vehicle, 100% no-TNFa wells
[2] = reduction of polyQ htt aggregates in cells – imaging, exon1htt(103Q)mCFP cells, high-content imaging, primary screen (AID 483;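 active = visual image review flags a hit and inhibition of aggregation exceeds 20%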;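 also: compound exposure lasted 3 days before fixation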;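 as to nuclei count: percent of the per-plate median nuclei count of sample wells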); details: exon1htt(103Q)mCFP cell line, aggregate imaging, at 2 µM; inhibition of aggregation: stronger effect = higher value; nuclei count: measured here: cell count, toxicity
[3] = endothelial E-selectin expression blockers – imaging, HUVEC, immunofluorescence, MLSMR starter and 10KST1 sets, primary screen (AID 487); details: HUVEC TNFalpha-induced E-selectin immunofluorescence imaging, at 2 µM; inhibition: stronger effect = higher value; nuclei count: measured here: cell number, toxicity;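 as to inhibition: signal is fraction of cell area covered by stained E-selectin grains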;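 as to nuclei count: 100% = median nuclei count of all wells on the same plate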
[4] = biological target: Voltage-gated potassium channel subunit beta-2 (Rattus norvegicus) (UniProt P62483); experiment: inhibitors of rat Kvbeta2 reductase activity – biochemical, NADPH fluorescence, primary screen (AID 622;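 active = fluorescence slope higher than the sample average by over 3 SD, cut at about -0.22 in these data, passing the limit was not always enough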;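 also: slope of raw intensity against log time taken from 70 to 1610 s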); details: recombinant KvBeta, 4-cyanobenzaldehyde reduction, at 10 µM, stronger effect = higher value
Voltage-gated potassium channel subunit beta-2 (Rattus norvegicus), sequence (P62483 whole entry, looked up): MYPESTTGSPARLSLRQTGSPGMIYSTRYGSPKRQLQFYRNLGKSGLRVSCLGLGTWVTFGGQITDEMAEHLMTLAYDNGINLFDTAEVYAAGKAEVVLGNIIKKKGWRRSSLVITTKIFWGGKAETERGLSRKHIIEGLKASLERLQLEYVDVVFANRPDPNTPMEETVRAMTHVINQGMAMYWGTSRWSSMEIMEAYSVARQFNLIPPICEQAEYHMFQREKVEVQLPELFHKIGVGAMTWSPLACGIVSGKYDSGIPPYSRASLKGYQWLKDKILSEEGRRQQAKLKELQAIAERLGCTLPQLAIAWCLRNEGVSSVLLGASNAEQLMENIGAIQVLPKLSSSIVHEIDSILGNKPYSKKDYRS

[5] = biological target: Voltage-gated potassium channel subunit beta-2 (Rattus norvegicus) (UniProt P62483); experiment: enhancers of rat Kvbeta2 NADPH turnover – biochemical, NADPH fluorescence, primary screen (AID 623;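 active = NADPH fluorescence slope more negative than the mean of all samples by about 3 SD, 99.7% confidence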;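 also: fluorescence intensity change per second fitted from 20 to 320 s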); details: Recombinant KvBeta, NADPH fluorescence decrease slope, 10 min; at 10 µM; stronger effect = lower value
[6] = biological target: Muscarinic acetylcholine receptor M4 (Homo sapiens) (UniProt P08173); experiment: M4-linked GIRK flux change, two-sided – cell-based, HEK293 M4/GIRK, thallium flux, BTC-AM, M4 allosteric agonist project, primary screen (AID 625;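 active = fluorescence slope after compound addition differing from the mean of all tested samples at 99.7% confidence, mostly higher but some lower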;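 also: thallium influx through GIRK channels coupled to M4 in HEK293 cells with BTC-AM dye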); details: at 10 µM, actives lie on both sides
Muscarinic acetylcholine receptor M4 (Homo sapiens), sequence (P08173 whole entry, looked up): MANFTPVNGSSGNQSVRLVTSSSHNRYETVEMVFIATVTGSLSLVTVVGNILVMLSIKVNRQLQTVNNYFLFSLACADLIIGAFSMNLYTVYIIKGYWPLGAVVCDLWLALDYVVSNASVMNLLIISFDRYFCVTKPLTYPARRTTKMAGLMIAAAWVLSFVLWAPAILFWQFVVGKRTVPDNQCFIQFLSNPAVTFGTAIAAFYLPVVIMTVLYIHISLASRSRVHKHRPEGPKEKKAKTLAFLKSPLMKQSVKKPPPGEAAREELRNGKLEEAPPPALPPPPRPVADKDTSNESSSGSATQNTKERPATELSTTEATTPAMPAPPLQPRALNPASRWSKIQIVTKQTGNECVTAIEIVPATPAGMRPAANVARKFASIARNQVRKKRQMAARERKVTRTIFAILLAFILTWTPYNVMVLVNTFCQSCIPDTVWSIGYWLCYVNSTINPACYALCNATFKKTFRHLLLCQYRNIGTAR
How it was run: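 assay system = HEK293 cells with M4 receptor and GIRK channels | medium = pH 7.3 thallium assay buffer | doses = 10 µM final, single point | timing = cells overnight at 37 °C, BTC-AM loading 1 h, reads 2 min total | signal = BTC-AM fluorescence, 1 Hz kinetic reads | read-out = post-addition slope, 15–24 s, of baseline-normalized fluorescence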

[7] = blockers of RIG-like receptor reporter activation – cell-based, Sendai virus stimulus, luciferase, 10K MLSCN set, TLR/RLR signaling modifier project, primary screen (AID 602276;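 active = inhibition at or above 50% at 10 µM; inactive = inhibition below 50%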;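 also: firefly luciferase from ISG56 promoter only with Renilla not read in this screen; 0% = Sendai virus plus DMSO and 100% = medium plus DMSO without virus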); details: HEK293 RL24 IRF3 luciferase reporter, at 10 µM, stronger effect = higher value
[8] = TLR3 IRF3 reporter activation blockers – cell-based, poly I:C stimulus, luciferase, 10K MLSCN set, primary screen (AID 602277;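 active = inhibition of the reporter signal at or above 50%; inactive = inhibition below 50%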); details: HEK293-TLR3 RL24 IRF3 luciferase reporter, at 10 µM, stronger effect = higher value

Compound	cell count [1]	inhibition [1]	inhibition of aggregation [2]	nuclei count [2]	inhibition [3]	nuclei count [3]	fluorescence slope [4]	NADPH fluorescence slope [5]	fluorescence slope [6]	inhibition [7]	inhibition [8]
CCCOc1ccc(-c2nnn(CC(=O)Nc3cccc(C(=O)OC)c3)n2)cc1	380	-2.1% (inactive)	-8.7% (inactive)	109%	-27.4% (inactive)	112%	-0.503 (inactive)	0.000154 (inactive)	0.00964 (inactive)	11.3% (inactive)	-4.78% (inactive)
CCNC(=O)CC(=O)Nc1ccccc1C(=O)O	725	-14.7% (inactive)	11.3% (inactive)	90.3%	-35.3% (inactive)	118%	-0.282 (inactive)	-2.6e-05 (inactive)	0.00586 (inactive)	17.2% (inactive)	16.6% (inactive)
CCOc1ncccc1C(=O)Nc1ccc2c(C)cc(=O)oc2c1	585	5.8% (inactive)	10% (inactive)	92.5%	-26.9% (inactive)	96.9%	-0.535 (inactive)	-3.1e-05 (inactive)	0.00712 (inactive)	10.1% (inactive)	4.34% (inactive)
O=C(Cn1nnc2c(cnn2-c2ccc(F)cc2)c1=O)c1ccccc1F	438	5.1% (inactive)	-13.6% (inactive)	104%	-86.3% (inactive)	118%	-0.553 (inactive)	-4.4e-05 (inactive)	0.00571 (inactive)	11.8% (inactive)	10.7% (inactive)
CC1(C)CC(=O)C(C=NCCO)=C(O)C1	416	-1.8% (inactive)	57% (active)	23.4%	-45.4% (inactive)	123%	-0.243 (inactive)	-2.1e-05 (inactive)	0.00793 (inactive)	21.7% (inactive)	-0.595% (inactive)
CCCCNC(=O)Nc1ccnn1C1CCCCC1	909	-7.5% (inactive)	-8.6% (inactive)	100%	-34.1% (inactive)	105%	-0.56 (inactive)	-1.6e-05 (inactive)	0.0186 (active)	17% (inactive)	18.1% (inactive)
O=C(NCCN1CCN(c2ccccc2)CC1)c1ccc(NC(=O)C2CCCO2)cc1 (stereo not drawn)	562	-21.6% (inactive)	-9% (inactive)	99.2%	-135% (inactive)	114%	-0.468 (inactive)	5.8e-06 (inactive)	0.00539 (inactive)	3.22% (inactive)	6.35% (inactive)
O=C(CN(c1ccccc1)S(=O)(=O)c1ccccc1)N1CCN(Cc2ccc3c(c2)OCO3)CC1	372	4% (inactive)	-11.3% (inactive)	122%	-23.4% (inactive)	116%	-0.528 (inactive)	-3.2e-05 (inactive)	0.00412 (inactive)	13.6% (inactive)	21.8% (inactive)
CSc1n[nH]c(NCc2ccccc2)n1	278	0.2% (inactive)	10.1% (inactive)	70.6%	-70.1% (inactive)	119%	-0.482 (inactive)	-1.9e-05 (inactive)	0.00548 (inactive)	6.09% (inactive)	-2.54% (inactive)
Cc1onc(-c2c(Cl)cccc2Cl)c1C(=O)NCCN1CCOCC1	548	5.1% (inactive)	-1.4% (inactive)	98.9%	-48.2% (inactive)	108%	-0.471 (inactive)	3e-06 (inactive)	0.00527 (inactive)	21.3% (inactive)	16.3% (inactive)
COc1ccc(S(=O)(=O)n2ccnc2)c2cccnc12	442	-21.1% (inactive)	1% (inactive)	82%	20.6% (inactive)	85.1%	-0.358 (inactive)	7.3e-05 (inactive)	0.00671 (inactive)	0.31% (inactive)	8.74% (inactive)
COc1cccc(NC(=O)Nc2cccs2)c1	355	-1.5% (inactive)	-5.7% (inactive)	93.5%	9.9% (inactive)	115%	-0.483 (inactive)	0.00014 (inactive)	0.00925 (active)	-20.2% (inactive)	-76.7% (inactive)
O=C(CCn1nc(-c2ccc(Cl)cc2)ccc1=O)N1CCN(c2ccccn2)CC1	244	-0.9% (inactive)	26.9% (inactive)	100%	36.1% (inactive)	98.7%	-0.582 (inactive)	-8.6e-06 (inactive)	0.00547 (inactive)	7.53% (inactive)	10.9% (inactive)
CCc1cccc(NS(=O)(=O)c2c(C)n[nH]c2C)c1	679	-8.8% (inactive)	-12.8% (inactive)	124%	-135% (inactive)	111%	-0.465 (inactive)	-1.4e-05 (inactive)	0.00614 (inactive)	4.66% (inactive)	19.7% (inactive)
CC(C)(C)C(=O)Oc1cc(N)n(S(=O)(=O)c2ccccc2)n1	228	-0.3% (inactive)	-1.1% (inactive)	109%	-24.6% (inactive)	129%	-0.52 (inactive)	-5.6e-05 (inactive)	0.00539 (inactive)	-12% (inactive)	-7.53% (inactive)
O=C(COC(=O)c1ccco1)NCc1cccs1	516	-13% (inactive)	-4.6% (inactive)	93.5%	7.8% (inactive)	88.2%	-0.534 (inactive)	-5.7e-05 (inactive)	0.0055 (inactive)	5.62% (inactive)	5.96% (inactive)
CCn1c(NCc2ccc(N(C)C)cc2)nc2ccccc21	627	12.5% (inactive)	-2.9% (inactive)	96.5%	-34.6% (inactive)	116%	-0.31 (inactive)	-2.4e-05 (inactive)	0.00632 (inactive)	-9.27% (inactive)	-36.5% (inactive)
CCC(NS(=O)(=O)c1ccc(C)cc1)C(=O)N1CCC2(O)CCCCC2C1 (stereo not drawn)	379	-3.1% (inactive)	-10.7% (inactive)	106%	-121% (inactive)	215%	-0.429 (inactive)	0.000113 (inactive)	0.00572 (inactive)	0.0772% (inactive)	14.3% (inactive)
CCOC(=O)N1CCN(S(=O)(=O)c2cc(Cl)c(OC)cc2Cl)CC1	364	-9.8% (inactive)	-8.2% (inactive)	100%	-101% (inactive)	112%	-0.509 (inactive)	4.3e-05 (inactive)	0.00536 (inactive)	-2.67% (inactive)	1.26% (inactive)
COCCN1CN(S(=O)(=O)c2ccccc2)c2nc3ccccc3nc21	307	8.3% (inactive)	-0.3% (inactive)	94.4%	-47.3% (inactive)	160%	-0.54 (inactive)	-0.000125 (inactive)	0.00322 (inactive)	13.6% (inactive)	17.4% (inactive)
O=C(c1ccc(Cl)cc1)C1CCN(C(=O)NC2CCCCC2)CC1	456	-15% (inactive)	13.9% (inactive)	86.5%	-37.3% (inactive)	104%	-0.541 (inactive)	-1.3e-05 (inactive)	0.00452 (inactive)	4.14% (inactive)	-12.4% (inactive)
O=C(Nc1cccc2c1CCCC2)C1CCN(c2nnnn2-c2ccccc2)CC1	653	1.7% (inactive)	0.3% (inactive)	109%	-20.6% (inactive)	109%	-0.566 (inactive)	2.3e-05 (inactive)	0.00472 (inactive)	10.2% (inactive)	10.8% (inactive)
CC1CCN(C(=S)c2ccccc2O)CC1	713	-2.9% (inactive)	7.3% (inactive)	98.7%	-144% (inactive)	121%	-0.536 (inactive)	-5.2e-05 (inactive)	0.0045 (inactive)	24.9% (inactive)	34.5% (inactive)
COc1ccc(OC(C)C(=O)N2CC(C)OC(C)C2)cc1 (stereo not drawn)	436	12.2% (inactive)	-4.6% (inactive)	97.2%	-7.5% (inactive)	120%	-0.566 (inactive)	1.5e-06 (inactive)	0.00556 (inactive)	14.1% (inactive)	30.8% (inactive)
CC(C)[C@H](NC(=O)OC(C)(C)C)c1nnc(S(=O)(=O)Cc2c(F)cccc2Cl)o1	570	10.7% (inactive)	-0.1% (inactive)	89.7%	36.5% (inactive)	101%	-0.521 (inactive)	-0.000188 (inactive)	0.00242 (inactive)	32.2% (inactive)	21.7% (inactive)
Cc1ccc(S(=O)(=O)NCCCCC(NC(=O)OC(C)(C)C)C(=O)O)cc1 (stereo not drawn) (tested in a mixture with another compound)	631	1.1% (inactive)	5.6% (inactive)	99.5%	34.4% (inactive)	95.6%	-0.6 (inactive)	-3.1e-06 (inactive)	0.00344 (inactive)	15.2% (inactive)	13.1% (inactive)
CCOc1ccc(-c2nnc(N(CC)C(=O)C3CCC3)s2)cc1	440	9.7% (inactive)	3.2% (inactive)	103%	-32% (inactive)	111%	-0.461 (inactive)	2e-05 (inactive)	0.00526 (inactive)	-19.2% (inactive)	-80.4% (inactive)
CCOC(=O)c1[nH]nc(-c2c(O)cc(C)cc2O)c1-c1csc(C)n1	495	-16.3% (inactive)	-2.1% (inactive)	87.5%	56.2% (inactive)	61.3%	-0.453 (inactive)	-0.000313 (inactive)	0.00535 (inactive)	-7.71% (inactive)	-0.807% (inactive)
